Tested on: HEK-293T
Experiment: Multiplex assay against HEK293T
Assay type: toxicity, cell-based
Settings: human
How it was run: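 Live cells carried four stains from seeding: Hoechst33342, BioTracker Green Microtubule Cytoskeleton Dye, MitoTracker Red and Annexin V Alexa Fluor 680. They were imaged on a CQ1 microscope at 37°C and 5% CO2 after compound addition. Using CellPathfinder machine-learning gating, cells were split into Hoechst high-intensity objects or normal cells, normal cells into healthy, pyknosed or fragmented nuclei, and pyknosed cells into mitotic or apoptotic; tubulin, mitochondrial-mass and membrane-permeability phenotypes are per cents of healthy-nucleus cells.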

[1] = 12 h, 1 µM, compound concentration 1 uM, replicate 1
[2] = 12 h, 1 µM, compound concentration 1 uM, replicate 2
[3] = 12 h, 10 µM, compound concentration 10 uM, replicate 1
[4] = 12 h, 10 µM, compound concentration 10 uM, replicate 2
[5] = 24 h, 1 µM, compound concentration 1 uM, replicate 1
[6] = 24 h, 1 µM, compound concentration 1 uM, replicate 2
[7] = 24 h, 10 µM, compound concentration 10 uM, replicate 1
[8] = 24 h, 10 µM, compound concentration 10 uM, replicate 2
[9] = 48 h, 1 µM, compound concentration 1 uM, replicate 1
[10] = 48 h, 1 µM, compound concentration 1 uM, replicate 2
[11] = 48 h, 10 µM, compound concentration 10 uM, replicate 1
[12] = 48 h, 10 µM, compound concentration 10 uM, replicate 2

Cl.N=C(N)NC(=O)Cc1c(Cl)cccc1Cl [GUANFACINE HYDROCHLORIDE] was tested, and the “Population Apoptotic (%)” value [1] was 29%, the “Population Fragmented Nuclei (%)” value [1] was 3% and the “Population Healthy Nuclei (%)” value [1] was 84%. The “Population Hoechst High Intensity Objects (%)” value [1] was 7%, the “Population Membrane Permeable-Phenotype (%)” value [1] was 0% and the “Population Mitochondria Different-Phenotype (%)” value [1] was 46%. For the same molecule, the “Population Mitotic Cells (%)” value [1] was 70%, the “Population Normal (%)” value [1] was 92% and the “Population Pyknosed Nuclei (%)” value [1] was 11%. For the same molecule, the “Population Tubulin-Different-Phenotype (%)” value [1] was 31%, the “Total Cell Count” value [1] was 384 and the “Population Apoptotic (%)” value [2] was 47%. For the same molecule, the “Population Fragmented Nuclei (%)” value [2] was 5%, the “Population Healthy Nuclei (%)” value [2] was 76% and the “Population Hoechst High Intensity Objects (%)” value [2] was 12%. For the same molecule, the “Population Mitochondria Different-Phenotype (%)” value [2] was 67%, the “Population Mitotic Cells (%)” value [2] was 52% and the “Population Normal (%)” value [2] was 87%. The “Population Pyknosed Nuclei (%)” value [2] was 17%, the “Total Cell Count” value [2] was 289 and the “Population Apoptotic (%)” value [3] was 52%. For the same molecule, the “Population Fragmented Nuclei (%)” value [3] was 12%, the “Population Healthy Nuclei (%)” value [3] was 67% and the “Population Hoechst High Intensity Objects (%)” value [3] was 7%. For the same molecule, the “Population Membrane Permeable-Phenotype (%)” value [3] was 0%, the “Population Mitochondria Different-Phenotype (%)” value [3] was 61% and the “Population Mitotic Cells (%)” value [3] was 47%. The “Population Normal (%)” value [3] was 92%, the “Population Pyknosed Nuclei (%)” value [3] was 20% and the “Population Tubulin-Different-Phenotype (%)” value [3] was 43%. For the same molecule, the “Total Cell Count” value [3] was 296, the “Population Apoptotic (%)” value [4] was 34% and the “Population Fragmented Nuclei (%)” value [4] was 8%. For the same molecule, the “Population Healthy Nuclei (%)” value [4] was 77%, the “Population Hoechst High Intensity Objects (%)” value [4] was 10% and the “Population Mitochondria Different-Phenotype (%)” value [4] was 69%. For the same molecule, the “Population Mitotic Cells (%)” value [4] was 65%, the “Population Normal (%)” value [4] was 89% and the “Population Pyknosed Nuclei (%)” value [4] was 14%. The “Population Tubulin-Different-Phenotype (%)” value [4] was 38%, the “Total Cell Count” value [4] was 365 and the “Population Apoptotic (%)” value [5] was 36%. For the same molecule, the “Population Fragmented Nuclei (%)” value [5] was 8%, the “Population Healthy Nuclei (%)” value [5] was 80% and the “Population Hoechst High Intensity Objects (%)” value [5] was 4%. The “Population Membrane Permeable-Phenotype (%)” value [5] was 0%, the “Population Mitochondria Different-Phenotype (%)” value [5] was 27% and the “Population Mitotic Cells (%)” value [5] was 63%. For the same molecule, the “Population Normal (%)” value [5] was 95%, the “Population Pyknosed Nuclei (%)” value [5] was 11% and the “Population Tubulin-Different-Phenotype (%)” value [5] was 21%. For the same molecule, the “Total Cell Count” value [5] was 493, the “Population Apoptotic (%)” value [6] was 50% and the “Population Fragmented Nuclei (%)” value [6] was 4%. For the same molecule, the “Population Healthy Nuclei (%)” value [6] was 83%, the “Population Hoechst High Intensity Objects (%)” value [6] was 10% and the “Population Mitochondria Different-Phenotype (%)” value [6] was 42%. For the same molecule, the “Population Mitotic Cells (%)” value [6] was 50%, the “Population Normal (%)” value [6] was 89% and the “Population Tubulin-Different-Phenotype (%)” value [6] was 19%. For the same molecule, the “Total Cell Count” value [6] was 344, the “Population Apoptotic (%)” value [7] was 46% and the “Population Fragmented Nuclei (%)” value [7] was 11%. The “Population Healthy Nuclei (%)” value [7] was 75%, the “Population Hoechst High Intensity Objects (%)” value [7] was 7% and the “Population Membrane Permeable-Phenotype (%)” value [7] was 0%. For the same molecule, the “Population Mitochondria Different-Phenotype (%)” value [7] was 48%, the “Population Mitotic Cells (%)” value [7] was 53% and the “Population Normal (%)” value [7] was 92%. The “Population Pyknosed Nuclei (%)” value [7] was 12%, the “Population Tubulin-Different-Phenotype (%)” value [7] was 39% and the “Total Cell Count” value [7] was 343. The “Population Apoptotic (%)” value [8] was 36%, the “Population Fragmented Nuclei (%)” value [8] was 6% and the “Population Healthy Nuclei (%)” value [8] was 83%. The “Population Hoechst High Intensity Objects (%)” value [8] was 9%, the “Population Mitochondria Different-Phenotype (%)” value [8] was 50% and the “Population Mitotic Cells (%)” value [8] was 63%. For the same molecule, the “Population Normal (%)” value [8] was 90%, the “Population Pyknosed Nuclei (%)” value [8] was 10% and the “Population Tubulin-Different-Phenotype (%)” value [8] was 27%. For the same molecule, the “Total Cell Count” value [8] was 454, the “Population Apoptotic (%)” value [9] was 15% and the “Population Fragmented Nuclei (%)” value [9] was 15%. The “Population Healthy Nuclei (%)” value [9] was 78%, the “Population Hoechst High Intensity Objects (%)” value [9] was 2% and the “Population Membrane Permeable-Phenotype (%)” value [9] was 1%. For the same molecule, the “Population Mitochondria Different-Phenotype (%)” value [9] was 22%, the “Population Mitotic Cells (%)” value [9] was 84% and the “Population Normal (%)” value [9] was 97%. For the same molecule, the “Population Pyknosed Nuclei (%)” value [9] was 6%, the “Population Tubulin-Different-Phenotype (%)” value [9] was 21% and the “Total Cell Count” value [9] was 680. For the same molecule, the “Population Apoptotic (%)” value [10] was 34%, the “Population Fragmented Nuclei (%)” value [10] was 10% and the “Population Healthy Nuclei (%)” value [10] was 79%. For the same molecule, the “Population Hoechst High Intensity Objects (%)” value [10] was 7%, the “Population Membrane Permeable-Phenotype (%)” value [10] was 0% and the “Population Mitochondria Different-Phenotype (%)” value [10] was 32%. For the same molecule, the “Population Mitotic Cells (%)” value [10] was 65%, the “Population Normal (%)” value [10] was 92% and the “Population Pyknosed Nuclei (%)” value [10] was 9%. For the same molecule, the “Population Tubulin-Different-Phenotype (%)” value [10] was 14%, the “Total Cell Count” value [10] was 560 and the “Population Apoptotic (%)” value [11] was 47%. For the same molecule, the “Population Fragmented Nuclei (%)” value [11] was 17%, the “Population Healthy Nuclei (%)” value [11] was 73% and the “Population Hoechst High Intensity Objects (%)” value [11] was 6%. The “Population Membrane Permeable-Phenotype (%)” value [11] was 0%, the “Population Mitochondria Different-Phenotype (%)” value [11] was 31% and the “Population Mitotic Cells (%)” value [11] was 52%. For the same molecule, the “Population Normal (%)” value [11] was 93%, the “Population Pyknosed Nuclei (%)” value [11] was 9% and the “Population Tubulin-Different-Phenotype (%)” value [11] was 14%. The “Total Cell Count” value [11] was 421, the “Population Apoptotic (%)” value [12] was 50% and the “Population Fragmented Nuclei (%)” value [12] was 12%. The “Population Healthy Nuclei (%)” value [12] was 80%, the “Population Hoechst High Intensity Objects (%)” value [12] was 10% and the “Population Mitochondria Different-Phenotype (%)” value [12] was 33%. The “Population Mitotic Cells (%)” value [12] was 50%, the “Population Normal (%)” value [12] was 89% and the “Population Pyknosed Nuclei (%)” value [12] was 6%. The “Population Tubulin-Different-Phenotype (%)” value [12] was 20% and the “Total Cell Count” value [12] was 612.
